pIC50, pKd: −log10 of the molar value. Marks after values point to notes of the source that are not given here.
Columns and labels:
lipase = settings: cited from earlier work
pancreatic lipase [1] = molecular target: T1, pancreatic lipase (Sus scrofa, UniProt P00591); settings: cited from earlier work
T1 sequence (P00591 1-450): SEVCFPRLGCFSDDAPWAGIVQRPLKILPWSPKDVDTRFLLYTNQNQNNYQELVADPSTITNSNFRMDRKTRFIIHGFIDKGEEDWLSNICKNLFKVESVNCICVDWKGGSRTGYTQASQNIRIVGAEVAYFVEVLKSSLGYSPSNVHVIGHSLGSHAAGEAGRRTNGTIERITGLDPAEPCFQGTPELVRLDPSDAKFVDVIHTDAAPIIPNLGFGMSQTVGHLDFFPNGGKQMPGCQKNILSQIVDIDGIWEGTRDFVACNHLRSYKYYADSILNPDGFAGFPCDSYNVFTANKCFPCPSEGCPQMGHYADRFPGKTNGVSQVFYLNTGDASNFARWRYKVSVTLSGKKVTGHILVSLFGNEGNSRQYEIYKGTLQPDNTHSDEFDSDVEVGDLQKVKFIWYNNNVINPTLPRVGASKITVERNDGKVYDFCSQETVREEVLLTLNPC

pancreatic lipase [2] = molecular target: T1, pancreatic lipase; assay: Enzymatic assay of lipase activity; type: biochemical; settings: for inhibition type: Lineweaver–Burk plots, 310 K, 405 nm, pNPC 2.0–3.6 × 10^−3 M
pancreatic lipase [3] = molecular target: T1, pancreatic lipase; assay: ITC analysis of HYP titrated into lipase; type: binding
How it was run: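 Calorimetric titration: 1.0×10^-4 M lipase in the cell, containing 1% ethanol, titrated with 1.0×10^-3 M test compound. Injections at 180 s intervals, stirring at 250 rpm; other solutions degassed. First injection discarded. Integrated heats corrected for dilution and fitted against molar ratio. ΔG from −RT lnKa; ΔS from ΔG = ΔH − TΔS.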

pancreatic lipase [4] = molecular target: T1, pancreatic lipase; assay: Fourier-transform infrared spectroscopy of lipase secondary structure; settings: ratio of lipase to HYP increased from 1 : 0 to 1 : 4, FT-IR, 298 K
How it was run: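 FT-IR at 298 K: 128 scans at 4 cm⁻¹ resolution. Lipase at 2.0×10^-4 M, alone or with test compound at different ratios. Background, protein and compound spectra subtracted; samples scanned over 1700–1500 cm⁻¹. Amide bands analysed by peak fitting.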

pancreatic lipase [5] = molecular target: T1, pancreatic lipase; assay: Fluorescence titration; type: binding; settings: for ΔG: from fluorescence data; for pKd: K a (binding constant)
How it was run: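 Lipase held at 6.0×10^-6 M final with 0 to 4.2×10^-5 M final test compound, in 5.0×10^-2 M Tris–HCl pH 7.4. Spectra recorded at 277, 298 and 310 K: excitation 280 nm, emission 300–500 nm, slits 5 nm. Intensities corrected for inner-filter effect.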

pancreatic lipase [6] = molecular target: T1, pancreatic lipase; assay: Time-resolved fluorescence measurements; type: binding; settings: fluorescence titration and time-resolved fluorescence
How it was run: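 Fluorescence lifetimes of free lipase and of the lipase–test compound complex at 298 K. Excitation 280 nm, emission 345 nm. Decays analysed by tail fitting, with fits judged by χ². Average lifetime calculated as Σαiτi.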

pancreatic lipase [7] = molecular target: T1, pancreatic lipase; assay: Synchronous fluorescence spectroscopy; type: binding; settings: HYP 4.2 × 10^−5 M, 298 K
[8] = from fluorescence data at 277, 298, 310 K

**Q.** Which lipase inhibition (lipase) does the source give for `C[C@@H]1O[C@@H](Oc2c(-c3ccc(O)c(O)c3)oc3cc(O)cc(O)c3c2=O)[C@H](O)[C@H](O)[C@H]1O` [quercetin 3-rhamnoside] here?
**A.** effective in lipase inhibition

**Q.** With `CCCCCCCCCCC[C@@H](C[C@@H]1OC(=O)[C@H]1CCCCCC)OC(=O)[C@H](CC(C)C)NC=O` [orlistat, reference compound] as the compound, how does the reversibility of inhibition (pancreatic lipase [1]) read?
**A.** irreversible inhibition

**Q.** What about the inhibition type (pancreatic lipase [2]) of the same compound?
**A.** competitive inhibition

**Q.** With `O=c1c(O[C@@H]2O[C@H](CO)[C@H](O)[C@H](O)[C@H]2O)c(-c2ccc(O)c(O)c2)oc2cc(O)cc(O)c12` [HYP, quercetin-3-O-β-D-galactoside] as the compound, how does the pKd (pancreatic lipase [3]) read?
**A.** 5.20

**Q.** What about the ΔG (pancreatic lipase [3]; ITC) of the same compound?
**A.** -7.091 kcal/mol

**Q.** And the ΔH (pancreatic lipase [3]; ITC)?
**A.** -5.569 kcal/mol

**Q.** What about the ΔS (pancreatic lipase [3]; ITC) of the same compound?
**A.** 21.36 J mol^−1 K^−1

**Q.** What about the pIC50 (pancreatic lipase [2]) of the same compound?
**A.** 2.72

**Q.** And the inhibition type (pancreatic lipase [2])?
**A.** non-competitive inhibitor

**Q.** And the “decrease of α-helix in lipase” value (pancreatic lipase [4])?
**A.** 1.6%

**Q.** What about the “K SV (Stern–Volmer quenching constant)” value (pancreatic lipase [5]; 277 K) of the same compound?
**A.** 7.113 ± 0.029^a × 10^4 M^−1

**Q.** And the KSV (pancreatic lipase [5]; 277 K)?
**A.** 7.113 ± 0.029 × 10^4 M^−1

**Q.** And the “n (Hill coefficient)” value (pancreatic lipase [5]; 277 K)?
**A.** 1.379

**Q.** What about the ΔG (pancreatic lipase [5]; 277 K) of the same compound?
**A.** -8.32 kcal/mol

**Q.** What about the “K SV (Stern–Volmer quenching constant)” value (pancreatic lipase [5]; 298 K) of the same compound?
**A.** 6.826 ± 0.010^b × 10^4 M^−1

**Q.** What about the “n (Hill coefficient)” value (pancreatic lipase [5]; 298 K) of the same compound?
**A.** 1.337

**Q.** What about the ΔG (pancreatic lipase [5]; 298 K) of the same compound?
**A.** -8.489 kcal/mol

**Q.** What about the “K SV (Stern–Volmer quenching constant)” value (pancreatic lipase [5]; 310 K) of the same compound?
**A.** 6.247 ± 0.060^b × 10^4 M^−1

**Q.** And the KSV (pancreatic lipase [5]; 310 K)?
**A.** 6.247 ± 0.060 × 10^4 M^−1

**Q.** And the binding constant (pancreatic lipase [5]; 310 K)?
**A.** 1.048e+06 M⁻¹

**Q.** And the “n (Hill coefficient)” value (pancreatic lipase [5]; 310 K)?
**A.** 1.286

**Q.** And the ΔG (pancreatic lipase [5]; 310 K)?
**A.** -8.587 kcal/mol

**Q.** And the pKd (pancreatic lipase [5]; 277 K)?
**A.** 6.55

**Q.** And the pKd (pancreatic lipase [5]; 298 K)?
**A.** 6.28

**Q.** And the pKd (pancreatic lipase [5]; 310 K)?
**A.** 6.02

**Q.** What about the n values (pancreatic lipase [5]; at different temperatures (277, 298, 310 K)) of the same compound?
**A.** greater than 1

**Q.** And the ΔH (pancreatic lipase [5]; [8])?
**A.** -6.085 kcal/mol

**Q.** And the ΔS (pancreatic lipase [5]; [8])?
**A.** 33.77 J mol^−1 K^−1

**Q.** And the quenching mechanism (pancreatic lipase [6])?
**A.** static quenching

**Q.** What about the “decrease of Tyr residue fluorescence intensity” value (pancreatic lipase [7]; Δλ = 15 nm) of the same compound?
**A.** 65.86%

**Q.** What about the “decrease of Trp residue's fluorescence intensity” value (pancreatic lipase [7]; Δλ = 60 nm) of the same compound?
**A.** 73.65%
